Screens (PubChem)
CendR NRP1 mod = modulators of CendR peptide binding to NRP-1, primary screen, biochemical, fluorescence polarization, uHTS; FAM-RPARPAR peptide binding to NRP-1; 360,000 tested, 0.85% active; Neuropilin-1 (Homo sapiens), O14786; inhibition, % at 25 µM; AID 602438, 2012;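 active means inhibition or corrected inhibition above about 18%, plus a signal ratio from 0.5 to 1.5, limit read from the data, passing the limit was not always enough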
V-ATPase pHluor = regulators of yeast V-ATPase proton pumping, primary screen, pHLuorin cytosolic pH fluorescence | response, % at 10 µM | S. cerevisiae | 350,000 tested, 0.37% active; in the data active means response mostly above about 7.3%, no sharp cut-off; inactive means mostly below about 5.4%; further: actives read high
Exocytosis inh = LAMP-1 surface exposure blockers, TALL-104 cells – cell-based, flow cytometry, MLPCN library, primary screen; TALL-104 LAMP-1 surface exposure; cells stimulated with thapsigargin and PMA; inhibition, % at 10 µM; 360,000 tested, 0.66% active;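 active means inhibition above about 55%, limit read from the data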
ASAP1 GAP inh = inhibitors of human ASAP1 ArfGAP activity, primary screen, biochemical, fluorescence polarization; ASAP1-stimulated ARF1 GTP hydrolysis, GDP FP detection; inhibition, % at 16.5 µM; 360,000 tested, 0.19% active; in the data active means inhibition above about 25%;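 further: 0% = vehicle with enzyme and substrate and 100% = no enzyme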
Target sequence (Q9ULH1 325-724 limits assumed): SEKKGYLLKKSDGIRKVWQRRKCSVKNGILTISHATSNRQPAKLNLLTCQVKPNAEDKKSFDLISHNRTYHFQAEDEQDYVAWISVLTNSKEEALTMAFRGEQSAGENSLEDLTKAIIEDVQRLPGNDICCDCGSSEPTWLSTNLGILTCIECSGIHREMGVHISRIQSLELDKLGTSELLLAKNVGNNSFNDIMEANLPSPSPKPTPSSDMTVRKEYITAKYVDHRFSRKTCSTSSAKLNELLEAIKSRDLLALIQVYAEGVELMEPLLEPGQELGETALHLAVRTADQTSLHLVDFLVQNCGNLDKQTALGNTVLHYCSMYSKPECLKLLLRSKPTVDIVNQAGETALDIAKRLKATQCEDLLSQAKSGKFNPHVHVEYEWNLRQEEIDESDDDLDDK
ARFGAP1 inh = inhibitors of rat ARFGAP1 GAP activity, primary screen, biochemical, fluorescence polarization, GDP tracer; ADP-ribosylation factor GTPase-activating protein 1 (Rattus norvegicus), Q62848; Arfgap1-stimulated ARF1 GTP hydrolysis, GDP FP detection; inhibition, % at 16.5 µM; 360,000 tested, 0.26% active;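 active means inhibition above a per-plate limit, mean inhibition of low control wells plus 3 SD, cut at about 25% in these data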;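 further: 0% = DMSO wells with enzyme and 100% = wells lacking Arfgap1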
Target sequence (Q62848 1-136 limits assumed): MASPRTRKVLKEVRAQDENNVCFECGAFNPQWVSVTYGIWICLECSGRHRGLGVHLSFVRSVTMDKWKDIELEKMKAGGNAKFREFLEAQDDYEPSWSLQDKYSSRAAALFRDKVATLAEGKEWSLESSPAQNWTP
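Material: truncated rat Arfgap1 GAP domain; Incubation: compound-enzyme preincubation 20 min, reaction 120 min, detection 60 min, 25 °C; Read-out: percent inhibition of Arfgap1-stimulated GTP hydrolysis; Technique: FP, GDP Alexa 633 tracer displaced from anti-GDP antibody, 620/688 nm; Controls: No-Arfgap1 wells (100%) versus DMSO full-reaction wells (0%); Replication: single well per compound.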
Numbers without * were called inactive; ? = inconclusive; nt = no result given. Shown are actives, neighbours in structure and some others; about 2.2% of the full set was active somewhere.

SMILES | CendR NRP1 mod | V-ATPase pHluor | Exocytosis inh | ASAP1 GAP inh | ARFGAP1 inh
CC(=CC(=O)c1ccccc1)c1ccccc1 | 8 | 0 | 3 | -10 | 6
CCC(C(=O)NC1CCN(C)CC1)c1ccccc1 (configuration not stated) | 53* | 7 | 2 | 10 | -1
C=CCN(CC=C)C(=O)C1CC(=O)N(c2ccc(Br)cc2)C1 (configuration not stated) | 30* | -2 | -1 | -11 | -1
CCN(CC)CCN1CCN(c2cncc(-c3cccc(N)c3)n2)CC1 | 2 | nt | 0 | 9 | 5
Nc1[nH]c(C(=O)c2ccc(Br)cc2)c(-c2c(F)cccc2F)c1C(=O)NCCc1c[nH]c2ccccc12 | nt | nt | nt | 16 | 11
CCOc1ccccc1OCCCC(=O)NNC(=O)c1ccc(F)cc1 | -3 | 1 | 2 | -8 | 6
O=C(c1n[nH]c2ccccc12)N1CCN(S(=O)(=O)c2ccc3ccccc3c2)CC1 | 47* | -1 | -1 | 5 | -3
COc1ccc(CN(C)C(=O)C(Cc2ccccc2)NC(=O)c2ccccc2)cc1F (configuration not stated) | 12 | 6 | -1 | -13 | -5
Cc1ccc(S(=O)(=O)N(C)c2ccc(OC(=O)c3cc(=O)[nH]c4ccccc34)cc2)cc1 | -16 | -1 | -3 | -10 | 8
CC(C)(C)OC(=O)C[C@@H]1C/C=C\C[C@@H](CC(=O)NCCO)C(=O)NC[C@@H](c2ccccc2)OC1=O | 18* | 0 | 0 | -5 | 2
COc1ccccc1N(C(=O)c1ccco1)C(C(=O)NC1CCCCC1)c1cc(OC)c(OC)c(OC)c1 (configuration not stated) | 26* | -1 | 23 | 7 | -2
N#CCC1(O)C(=O)Nc2ccccc21 (configuration not stated) | nt | nt | nt | -8 | -6
CC(C)(C)c1ccc(SCCc2cccnc2)cc1 | 31* | -1 | -2 | -1 | 9
c1ccc2c(c1)OCc1nccn1-2 | nt | nt | nt | 3 | 2
CN1CCc2cccc3c2[C@@H]1Cc1ccc(O)c(O)c1-3 | 26* | -3 | 74* | nt | nt
O=C(Nc1ccc2c(c1)OCO2)O[C@@H]1C[C@H]2CCC(=O)N3CC[C@@H](C1)[C@@H]23 | 21* | 3 | -4 | 2 | 9
CCCCn1c(SCC(=O)N2CCC(C)CC2)nc2cc(S(N)(=O)=O)ccc21 | 7 | 14* | 0 | nt | nt
C#CCOCCOCCOCCNc1nc(N2CCN(C(=O)CCCCCCCCCCNC(=O)Cn3cc(CCCCCN)nn3)CC2)nc(N2CCN(C(=O)CCCCCCCCCCNC(=O)[C@@H](CCSC)n3cc(CCO)nn3)CC2)n1 | 1 | -3 | 65* | nt | nt
CC(C)C(=O)N1CCCC1(C)C(=O)Nc1ccc(-n2cncn2)cc1 (configuration not stated) | 3 | nt | -14 | 13 | -3
c1coc(CSSCc2ccco2)c1 | -7 | 9.5* | 3 | -12 | -14
COC(=O)C1=C(C)N(Cc2cccc(C(F)(F)F)c2)C(=NCc2cc(OC)c(OC)c(OC)c2)NC1c1cccc(Cl)c1 (configuration not stated) | nt | nt | nt | 10 | 4
O=C(NCc1ccccc1)C(c1ccco1)N1CCN(CCN2CCOCC2)CC1 (configuration not stated) | nt | nt | nt | -7 | -3
O=C(NCCCN1CCCC(O)C1)c1cc(COc2ccc(F)cc2F)on1 (configuration not stated) | 40* | -1 | -2 | 6 | -2
N=C1C(=O)OCC1c1cc(Cl)ccc1NC(=O)Nc1ccccc1 (configuration not stated) | 39* | -2 | 2 | 16 | 1
COC(=O)[C@@]1(C)[C@H]2C(=O)N(C)C(=O)[C@H]2[C@H]2CN=C(SCc3ccc(Cl)cc3)N21 | 7 | 1 | -2 | -12 | -4
SMILES | CendR NRP1 mod | V-ATPase pHluor | Exocytosis inh | ASAP1 GAP inh | ARFGAP1 inh
Cc1ccc(C(=O)NCC(=O)OCC(=O)c2cc(C)n(Cc3ccco3)c2C)cc1 | 33* | -7 | 2 | -9 | 8
NC(=O)C1C2C=CC(C2)C1c1ccccc1 (configuration not stated) | 16 | -4 | 1 | -7 | -7
CCCC(=O)N1CCC(Cc2ccccc2)CC1 | -3 | 7 | ? | -1 | 2
CN1C[C@@H]2[C@@H]3C(=O)N(Cc4ccccc4)C(=O)[C@@H]3[C@](C)(C1=O)N2C(=O)c1ccc(Cl)cc1 | 31* | -1 | 7 | -3 | 7
Cc1ccc(-n2c(-c3ccc(Br)cc3)c[n+]3c2CCc2ccc4cccnc4c2-3)cc1 | -15 | 9 | 72* | -17 | 0
COc1ccc(N2C(=O)C(CC(=O)Nc3ccccc3)N(Cc3cccs3)C2=O)cc1 (configuration not stated) | -16 | 16* | -4 | -4 | 10
O=C(NCc1ccccc1)[C@@H]1CCCN1C(=O)[C@H]1CCCN1C(=O)c1ccccc1Cl | nt | nt | nt | -2 | -3
COc1ccc(CCn2c(C)cc3c(c2=O)C(c2ccncc2)C(C#N)=C(N)O3)cc1OC (configuration not stated) | 19* | 1 | 6 | -4 | -13
CC(CNC(=O)[C@@H](Cc1ccccc1)NC(=O)CC[C@H]1O[C@@H](n2ccc(=O)[nH]c2=O)[C@H](O)[C@@H]1O)c1ccccc1 (some centres not stated) | 5 | nt | 0 | -11 | -5
COC(=O)c1c(Cl)c2n3ccccc3c(C)c(-c3ccccc3)c-2c1C(=O)OC | 38* | 5 | 3 | -2 | -14
CCNC(=O)N1CCN(c2ccc(N3CCN(Cc4ccccc4)[C@H](C)C3)c(C)c2)[C@H](C)C1 | nt | nt | nt | -1 | -10
C#CCNC(=O)C1=C[C@@H](C2CCCCC2)C[C@@H](OCc2ccc(CO)cc2)O1 | 28* | -4 | 7 | 10 | -19
COc1ccc(Cc2nnc(NC(=O)Nc3ccccc3)s2)cc1OC | 12 | -2 | -20 | 14 | 9
COc1ccc(C2=CN(Cc3ccccc3)C(c3ccccc3)CC2=O)cc1 (configuration not stated) | 21* | 2 | 26 | -7 | 5
NC(=O)CC(NC(=O)OCc1ccccc1)C(=O)O (configuration not stated) | 31* | 2 | -2 | 17 | 2
CC1CN(S(=O)(=O)c2cccc(C(=O)NCc3ccco3)c2)CC(C)O1 (configuration not stated) | 8 | -2 | 3 | 14 | -10
Cc1ccccc1-c1ccc2c(c1)[C@@H]1C[C@H](N(C)CC3CCCCC3)[C@H]([C@H](C)O)CN1CC2 | nt | nt | nt | 8 | -13
O=C(NCc1ccccc1)[C@@H]1CCCN1C(=O)[C@H]1CCCN1C(=O)c1cccs1 | nt | nt | nt | 10 | 1
Cc1cc(N2CCN(C(=O)OC(C)(C)C)C[C@@H]2C)ccc1N1CCN(Cc2ccccc2)[C@@H](C)C1 | nt | nt | nt | -5 | 0
O=C(CN1CCN(S(=O)(=O)c2ccc(F)cc2)CC1)Nc1ccccc1C(=O)NC1CC1 | 26* | -2 | -3 | 12 | -3
O=C(NCCCN1CCOCC1)C(=O)NCC1CCCO1 (configuration not stated) | -2 | -1 | -5 | 8 | 8
CCOc1cccc2sc(N3CCN(C(=O)c4ccc5ncsc5c4)CC3)nc12 | -2 | -3 | -4 | -1 | -3
CCOC(=O)c1ccc(NC(=O)C2(c3ccccc3)CCOCC2)cc1 | 31* | -4 | 10 | 2 | -3
CCOCc1nnc(NC(=O)c2c(OC)cccc2OC)s1 | 20* | 1 | -3 | 9 | 12
Cc1ccc(SCC(=O)OCC(=O)N(C)C2CCS(=O)(=O)C2)cc1C (configuration not stated) | 51* | 12 | 0 | 1 | -9
